Laboratory results from ChEMBL document CHEMBL2169759, “A new class of selective and potent 7-dehydrocholesterol reductase inhibitors” (J Med Chem, 2012).
Calls of active or inactive are those of the source. The calls are words filed in the database; no cut-off is given here.

Columns and labels:
[1] = tested on: Nakaseomyces glabratus; experiment: Antifungal activity against Candida glabrata DSM 11226 after 36 hrs by disc diffusion method; format: organism-based; conditions: in vivo
[2] = tested on: Yarrowia lipolytica; experiment: Antifungal activity against Yarrowia lipolytica DSM 1345 after 48 hrs; format: organism-based; conditions: in vivo
Summary of the method: (§1)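 MIC against the yeast strains determined according to DIN 58940-84; clotrimazole as positive control.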

[3] = Antifungal activity against Hyphopichia burtonii DSM 70663 after 36 hrs by disc diffusion method
[4] = tested on: HL-60; experiment: Cytotoxicity against human HL60 cells after 24 hrs by MTT assay; format: cell-based; conditions: HL-60, 24 h
Summary of the method: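 MTT colorimetric assay on HL-60 promyelocytic leukemia cells (RPMI 1640, 10% FBS, no antibiotics, 37 °C, 5% CO2) as a preliminary screen for unspecific cytotoxicity; cisplatin as reference.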

[5] = Antibacterial activity against Staphylococcus equorum DSM 20675 after 36 hrs by disc diffusion method
[6] = tested on: Saccharomyces cerevisiae; experiment: Antimicrobial activity against Saccharomyces cerevisiae DSM 1333 after 48 hrs; format: organism-based; conditions: in vivo; summary of the method: as §1
[7] = tested on: Yarrowia lipolytica; experiment: Antifungal activity against Yarrowia lipolytica DSM 1345 after 36 hrs by disc diffusion method; format: organism-based; conditions: in vivo
[8] = tested on: Nakaseomyces glabratus; experiment: Antifungal activity against Candida glabrata DSM 11226 after 48 hrs; format: organism-based; conditions: in vivo; summary of the method: as §1
[9] = tested on: Saccharomyces cerevisiae; experiment: Antifungal activity against Saccharomyces cerevisiae DSM 1333 after 36 hrs by disc diffusion method; format: organism-based; conditions: in vivo
[10] = biological target: T1, 7-dehydrocholesterol reductase (Homo sapiens) (UniProt Q9UBM7); experiment: Ratio of BM15.766 IC50 to compound IC50 for […]-mediated cholesterol biosynthesis in human HL60 cells; format: cell-based; conditions: HL-60
T1 sequence (whole entry): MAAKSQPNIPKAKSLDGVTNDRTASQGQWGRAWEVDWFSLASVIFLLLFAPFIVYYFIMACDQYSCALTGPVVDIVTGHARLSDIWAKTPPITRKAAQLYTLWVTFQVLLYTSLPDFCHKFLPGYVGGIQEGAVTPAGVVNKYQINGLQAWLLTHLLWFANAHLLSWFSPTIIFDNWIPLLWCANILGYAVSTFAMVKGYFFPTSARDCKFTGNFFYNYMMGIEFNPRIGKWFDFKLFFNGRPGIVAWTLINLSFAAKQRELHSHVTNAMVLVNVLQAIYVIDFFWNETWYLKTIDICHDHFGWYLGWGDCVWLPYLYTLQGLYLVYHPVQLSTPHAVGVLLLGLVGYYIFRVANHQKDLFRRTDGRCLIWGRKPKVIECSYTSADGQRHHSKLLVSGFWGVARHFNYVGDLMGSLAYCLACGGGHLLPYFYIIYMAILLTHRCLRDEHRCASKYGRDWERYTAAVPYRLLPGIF

[11] = tested on: Escherichia coli; experiment: Antibacterial activity against Escherichia coli DSM 426 after 36 hrs by disc diffusion method; format: organism-based; conditions: in vivo
[12] = biological target: T2, 7-dehydrocholesterol reductase (Homo sapiens, UniProt Q9UBM7); experiment: Inhibition of […]-mediated cholesterol biosynthesis in human HL60 cells assessed as inhibition of 2-[13C]acetate after 24 hrs GC/MS analysis; format: cell-based, HL-60
T2 sequence (Q9UBM7 whole entry): T1 sequence (whole entry)
Summary of the method: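 Whole-cell cholesterol synthesis in HL-60 cells, 24 h with inhibitor and sodium 2-¹³C-acetate; six concentrations plus blank, in triplicate. Newly made labeled cholesterol (m/z 372–379, 462–469) measured by GC-MS against cholestane and normalized to Bradford protein. % inhibition against untreated control fitted to a variable-slope sigmoid, bottom fixed at 0, giving IC50; BM 15.766 as reference.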

[13] = Antibacterial activity against Streptococcus entericus DSM 14446 after 36 hrs by disc diffusion method
[14] = Antifungal activity against Aspergillus brasiliensis DSM 1988 after 36 hrs by disc diffusion method
[15] = Antibacterial activity against Pseudomonas antimicrobica DSM 8361 after 36 hrs by disc diffusion method; conditions: burkholderia gladioli
[16] = biological target: T1, 7-dehydrocholesterol reductase (Homo sapiens); experiment: Inhibition of 7-dehydrocholesterol reductase in human HL60 cells assessed as accumulation of 7-dehydrocholesterol at 1 uM after 24 hrs by GC/MS analysis; format: cell-based; conditions: HL-60
Summary of the method: (§2)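 HL-60 cells (1 × 10⁶) in lipid-free HL-60 medium given inhibitor at 50 μM or 1 μM (ethanol blank) for 24 h at 37 °C, 5% CO2. Pellet saponified in 1 M NaOH, 1 h at 70 °C, then TBME microextraction with cholestane internal standard. GC-MS sterol pattern compared with blanks and with AY 9944 and BM 15.766 references.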

[17] = biological target: T1, 7-dehydrocholesterol reductase (Homo sapiens); experiment: Inhibition of 7-dehydrocholesterol reductase in human HL60 cells assessed as accumulation of 7-dehydrocholesterol at 50 uM after 24 hrs by GC/MS analysis; format: cell-based; conditions: HL-60; summary of the method: as §2
[18] = biological target: 3-beta-hydroxysteroid-Delta(8),Delta(7)-isomerase (Homo sapiens) (UniProt Q15125); experiment: Inhibition of delta8,7-isomerase in human HL60 cells assessed as accumulation of zymostenol at 1 uM after 24 hrs by GC/MS analysis; format: cell-based; conditions: HL-60; summary of the method: as §2
3-beta-hydroxysteroid-Delta(8),Delta(7)-isomerase (Homo sapiens), sequence (Q15125 whole entry): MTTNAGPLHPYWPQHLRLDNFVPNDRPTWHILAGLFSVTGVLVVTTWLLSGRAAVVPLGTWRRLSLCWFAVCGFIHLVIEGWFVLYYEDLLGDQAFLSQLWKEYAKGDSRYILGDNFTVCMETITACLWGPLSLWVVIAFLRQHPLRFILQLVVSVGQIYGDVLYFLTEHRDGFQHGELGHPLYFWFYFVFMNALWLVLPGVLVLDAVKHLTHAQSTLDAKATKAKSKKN

[19] = biological target: 3-beta-hydroxysteroid-Delta(8),Delta(7)-isomerase (Homo sapiens) (UniProt Q15125); experiment: Inhibition of delta8,7-isomerase in human HL60 cells assessed as accumulation of zymostenol at 50 uM after 24 hrs by GC/MS analysis; format: cell-based; conditions: HL-60; summary of the method: as §2

MIC [2] [µg/mL] | MIC [6] [µg/mL] | MIC [8] [µg/mL] | Ratio IC50 [10] | IC50 [12] [µM] | 7-DHCR inhibition (active/not active) [16] | 7-dehydrocholesterol accumulation (active/not active) [17] | inhibition (active/not active) [18] | isomerase inhibition (active/not active) [19] | SMILES | Activity [1] | Activity [3] | IC50 [4] [µM] | Activity [5] | Activity [7] | Activity [9] | Activity [11] | Activity [13] | Activity [14] | Activity [15]
> 20 | > 20 | > 20 | 200 | 0.0023 | Active | – | – | – | COc1cc2c(cc1O)CCN(CCc1ccc(Cl)cc1)C2 | Non-toxic | Non-toxic | > 50 | Non-toxic | Non-toxic | Non-toxic | Non-toxic | Non-toxic | Non-toxic | Non-toxic
> 20 | > 20 | > 20 | – | 7.3 | Active | – | – | – | COc1cc2c(cc1O)CCN(CCc1ccc(OC)c(OC)c1)C2 | Non-toxic | Toxic | > 50 | Non-toxic | Non-toxic | Non-toxic | Non-toxic | Non-toxic | Non-toxic | Non-toxic
> 20 | > 20 | > 20 | – | 0.12 | Active | – | – | – | COc1cccc(CCN2CCc3cc(O)c(OC)cc3C2)c1 | Non-toxic | Non-toxic | > 50 | Non-toxic | Non-toxic | Non-toxic | Non-toxic | Non-toxic | Non-toxic | Non-toxic
> 20 | > 20 | > 20 | – | – | inactive | inactive | inactive | inactive | COc1ccc(CCN2CCc3cc(OC)c(O)cc3C2)cc1 | Non-toxic | Non-toxic | > 50 | Non-toxic | Non-toxic | Non-toxic | Non-toxic | Non-toxic | Non-toxic | Non-toxic
> 20 | > 20 | > 20 | – | – | inactive | inactive | Active | Active | COc1ccc(CCN2CCc3cc4c(cc3C2)OCO4)cc1 | Non-toxic | Non-toxic | > 50 | Non-toxic | Non-toxic | Non-toxic | Non-toxic | Non-toxic | Non-toxic | Non-toxic
> 20 | > 20 | > 20 | – | – | inactive | inactive | Active | Active | COc1ccc2c(c1)CCN(CCc1ccccc1)C2 | Non-toxic | Non-toxic | > 50 | Non-toxic | Non-toxic | Non-toxic | Non-toxic | Non-toxic | Non-toxic | Non-toxic
– | – | – | – | 0.5 | – | – | – | – | O=C(O)c1ccc(CCN2CCN(C/C=C/c3ccc(Cl)cc3)CC2)cc1 | – | – | – | – | – | – | – | – | – | –
